Data set [1] concerns Clupea. Nature of the data set: Effect on thermal melting point of herring testes DNA at 10 uM. In a few lines:
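Herring testes DNA at 100 µM with 10 µM polyamine in 10 mM NaCl. Absorbance read at 260 nm while heating at 0.4 °C/min from 25–98 °C. The system equilibrated 15 min before the first reading, then readings were taken each degree (2 s averaging). Tm was taken from the peak of the first-derivative curve. pH was checked before and after polyamine addition.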

For data set [2], the system named is HCC1937. Nature of the data set: Toxicity in human HCC1937 cells after 48 hrs by MTT assay. Type of data set: cell-based. Conditions: hcc1937, 48 h. In a few lines:
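HCC1937 cells were grown in MEM α with 10% heat-inactivated FCS, NEAA, gentamycin, EGF 20 ng/ml and insulin, at 37 °C, 5% CO2. Plateau-phase cells were seeded at 0.055×10^6/ml and compounds added after 24 h at 0.1–100 µM final. Controls got PBS. MTT was added for 1 h, formazan dissolved in DMSO, A540 read. Values are % of control ± SD.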

The nature of data set [3]: Toxicity in human L56BrC1 cells after 48 hrs by MTT assay. Type of data set: cell-based. In a few lines: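 L56Br-C1 cells were grown in RPMI 1640 with 10% heat-inactivated FCS, NEAA, insulin and penicillin/streptomycin, at 37 °C, 5% CO2. After seeding at 0.055×10^6 cells/ml and 24 h growth, compounds were added at 0.1, 1, 10 or 100 µM final; controls received PBS. After 1 h MTT, formazan was dissolved in DMSO and A540 read. Results are % of control ± SD.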
In general terms: Formazan colour is commonly taken as a measure of viable cells.

The nature of data set [4]: Toxicity in human SKBR3 cells after 48 hrs by MTT assay. The class given is cell-based. Conditions: sk-br-3, 48 h. In a few lines: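 SK-BR-3 cells were grown in RPMI 1640 with 10% FCS, NEAA and penicillin/streptomycin, no insulin, at 37 °C, 5% CO2. Cells were seeded at 0.055×10^6/ml, and 24 h later compounds were added at 0.1–100 µM final (PBS for controls). MTT was added for 1 h, formazan dissolved in DMSO, A540 read; outer wells were excluded. Values are % of control ± SD.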

Data set [5] deals with Clupea. In words: Effect on thermal melting point of herring testes DNA at 50 uM.
The test system of data set [6] is Clupea. Nature of the data set: Effect on thermal melting point of herring testes DNA at 100 uM.
Data set [7] relates to Clupea. Nature of the data set: Effect on thermal melting point of herring testes DNA at 1 uM.

By ΔTm is commonly meant the shift of the melting midpoint relative to a reference.

Take `NCCCN(CCCN)CC(=O)NCC#Cc1nc(N)c2ncn([C@@H]3O[C@H](CO)[C@@H](O)[C@H]3O)c2n1`: in data set [1], the Tm is 66 °C. Besides, in data set [1], the ΔTm was 1 °C. For the same compound, the Activity entry in data set [2], in data set [3] and in data set [4] was “Non-toxic” each time.

Consider `NCCCN(CCCN)CC(=O)NCC#Cc1cn([C@@H]2O[C@H](CO)[C@@H](O)[C@H]2O)c(=O)[nH]c1=O`, for which the Tm in data set [1] came to 66.5 °C. Further, the ΔTm in data set [1] amounted to 1.5 °C. The Activity entry in data set [2], in data set [3] and in data set [4] was “Non-toxic” in each case.

Take `C#CCNC(=O)CN(CCCN)CCCN`: the Tm in data set [1] was 58 °C; in data set [5], 52 °C; in data set [6], 51 °C. For the same compound, the results for the ΔTm in data set [1], in data set [5] and in data set [6] were -7 °C, -13 °C and -14 °C, respectively. The Activity result in data set [2], in data set [3] and in data set [4] was “Non-toxic” each time.

Turning to `NCCCN(CCCN)CC(=O)O`, the Tm in data set [1] amounted to 61 °C; in data set [7] it was 62 °C; in data set [6] it was 50 °C. Moreover, the values for the ΔTm in data set [1], in data set [7] and in data set [6] were -4 °C, -3 °C and -15 °C, respectively. For the same compound, the Activity result in data set [2], in data set [3] and in data set [4] was “Non-toxic” throughout.

On to `NCCCNCCCN` [NORSPERMIDINE], for which the Tm in data set [1] was found to be 77 °C. In addition, the ΔTm in data set [1] was 12 °C. For the same compound, the Activity entry in data set [2], in data set [3] and in data set [4] was “Non-toxic” throughout.
